Measurements: ChEMBL document CHEMBL1127746, “Alpha-spirocyclopentyl- and alpha-spirocyclopropyl-gamma-butyrolactones: conformationally constrained derivatives of anticonvulsant and convulsant alpha,alpha-disubstituted gamma-butyrolactones” (J Med Chem, 1994)

Columns and labels:
[1] = biological target: GABA-A receptor; anion channel; assay: Displacement of 35[S]-TBPS from picrotoxinin (GABA-A) receptor of rat neuronal membranes; format: cell membranes, Membrane
Method in brief: (§1)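 Female Sprague-Dawley rat cerebral cortex membranes, washed and held in 50 mM Tris-citrate pH 7.5. 2 nM 35[S]-TBPS in NaBr with test compound, triplicate, 90 min at 25 °C. Filtration and scintillation counting; nonspecific binding with 10 μM TBPS or 100 μM picrotoxinin. IC50 by logistic fit of at least five concentrations; two or three experiments.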

[2] = biological target: T1, GABA-A receptor; anion channel (Rattus norvegicus) (UniProt O09028+P15431+P18506+P18508+P19969+P20236+P23574+P23576+P28471+P28473+P30191+P62813+P63079+P63138+Q91ZM7+Q9ES14); assay: Percent response relative to current produced by 1 uM GABA in rat hippocampal cells; format: functional, cell-based; settings: Hippocampus
Method in brief: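 Whole-cell patch clamp of hippocampal neurons cultured from 1-day-old female Sprague-Dawley pups, 10-21 days in culture, held at -30 mV, CsCl-based pipette solution. 1 μM GABA with compound (10 mM or 1 mM) applied 2 s. Current expressed relative to the mean of GABA controls before and after; only ±10% recovery kept; mean ± SEM.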

[3] = biological target: GABA-A receptor; anion channel; assay: Dissociation constant from displacement of 35[S]-TBPS binding from picrotoxinin (GABA-A) receptor of rat cerebral cortex; format: tissue-based
Method in brief: (§2)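 Saturation binding on rat cerebral cortex membranes in 50 mM Tris-citrate using 1-300 nM 35[S]-TBPS with test compound near its IC50, triplicate, 90 min at 25 °C. Filtration and scintillation counting. Kd and Bmax from Scatchard analysis; two or three experiments.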

[4] = […] dose at which 50% of the mice have clonic convulsions; settings: mouse, in vivo; read-out: CD50 (the source's name)
Method in brief: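 Female CF-1 mice, 6-8 weeks old; test compound in 30% PEG given ip at 5-10 mice/dose. Animals observed 30 min for clonic seizures after injection. CD50 derived by log10 probit analysis from the number of animals with clonic seizures.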

[5] = biological target: T1, GABA-A receptor; anion channel (Rattus norvegicus); assay: Maximum Binding affinity for picrotoxinin (GABA-A) receptor of rat cerebral cortex; format: tissue-based; method in brief: as §2
[6] = Toxic dose at which 50% of the mice failed the rotarod neurotoxicity test; format: toxicity; settings: mouse, in vivo
Method in brief: (§3)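 Female CF-1 mice (6-8 weeks) given test compound ip in 30% PEG, 5-10 mice/dose. Neurotoxicity scored as failure on the rotorod test. TD50 derived by log10 probit analysis of dose-response data.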

[7] = biological target: T1, GABA-A receptor; anion channel (Rattus norvegicus); assay: Percent response relative to current produced by 10 uM GABA in rat hippocampal cells; format: functional, cell-based; settings: Hippocampus
[8] = biological target: GABA-A receptor; anion channel; assay: Inhibition of 35[S]-TBPS binding to GABA-A (picrotoxin) receptor of rat neuronal membranes; format: cell membranes, Membrane; method in brief: as §1
[9] = system: Mus musculus; assay: Effective dose at which 50% of the mice were protected from clonic seizures induced by pentylenetetrazole (85 mg/kg); format: functional
Method in brief: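 Female CF-1 mice, 6-8 weeks old, dosed ip with test compound in 30% PEG (5-10 mice/dose). Non-convulsant compounds then challenged with PTZ 85 mg/kg given as 0.85% solution in 0.9% NaCl. Mice observed 30 min for seizures.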

[10] = Dose at which 50% of the mice failed the rotarod neurotoxicity test; settings: mouse, in vivo; method in brief: as §3
[11] = biological target: T1, GABA-A receptor; anion channel (Rattus norvegicus); assay: Percent response relative to current produced by 1 uM GABA in rat hippocampal cells; settings: Hippocampus

| SMILES | IC50 [1] [nM] | Response [2] [%] | Kd [3] [nM] | TD50 [4] [mg/kg] | Bmax (pM (mg of protein)-1) [5] | TD50 [6] [mg/kg] | Response [7] [%] | IC50 [8] [nM] | ED50 [9] [mg/kg] | TD50 [10] [mg/kg] | Response [11] [%] |
| --- | --- | --- | --- | --- | --- | --- | --- | --- | --- | --- | --- |
| C[C@H]1CC[C@H](C)C12CCOC2=O | 200 | 80 | 35.6 | 198 | 1.04 | – | – | – | – | – | – |
| O=C1OCCC12CC2 | – | – | – | – | – | > 500 | 62 | > 10000 | – | – | – |
| C[C@H]1CC12CCOC2=O (stereo partly drawn) | 7170 | – | 44.1 | – | 1.27 | > 300 | 149 | – | 210 | – | – |
| CC1CCCC12CCOC2=O (stereo not drawn) | 680 | – | 39.5 | – | 0.93 | > 500 | 252 | – | – | – | – |
| CC(C)C1(C)CCOC1=O (stereo not drawn) | 740 | 116 | 47 | – | 0.99 | – | – | – | – | – | – |
| CCC1(C(C)(C)C)CCOC1=O (stereo not drawn) | 310 | 47 | 46.8 | 133 | 1.54 | – | – | – | – | – | – |
| C[C@@H]1CC[C@H](C)C12CCOC2=O (stereo partly drawn) | 780 | – | 38.5 | – | 0.54 | – | 198 | – | – | > 500 | – |
| C[C@@H]1CC12CCOC2=O (stereo partly drawn) | 3410 | – | 40.4 | – | 1.14 | > 500 | 48 | – | 259 | – | – |
| CCC1(CC)CCOC1=O | 750 | – | 37.2 | – | 1.51 | – | 301 | – | – | – | – |
| CCC1(C(C)C)CCOC1=O (stereo not drawn) | 240 | – | 35.2 | – | 1.5 | > 300 | 222 | – | 169 | – | – |
| CC1(C)CCOC1=O | – | – | – | – | – | > 500 | 41 | 9200 | > 500 | – | – |
| CC1(C)CCCC12CCOC2=O (stereo not drawn) | 360 | – | 41.8 | – | 1 | 10 | 327 | – | – | – | – |
| CC1(C)CC12CCOC2=O (stereo not drawn) | 1140 | 247 | 35.4 | – | 0.86 | – | – | – | 221 | 254 | – |
| CCC1(C)CCOC1=O (stereo not drawn) | 2280 | – | 80.7 | – | 1.27 | – | 170 | – | – | – | – |
| CC(C)C1(C(C)C)CCOC1=O | 220 | – | 33.4 | 137 | 1.49 | – | 328 | – | – | – | – |
| O=C1OCCC12CCCC2 | 810 | – | 48.8 | – | 1.04 | – | – | – | 385 | – | 220 |
